# Measured values published in ChEMBL document CHEMBL5058577, “EUbOPEN Chemogenomics Library 2 (Multiplex)” (2022).
# Tested on: Fibroblast
# Experiment: Multiplex assay against human fibroblast
# Type: toxicity, cell-based
# Method in brief: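 On a CQ1 microscope at 37°C and 5% CO2, live cells were imaged after compound addition. They had been stained at seeding with Hoechst33342, BioTracker Green Microtubule Cytoskeleton Dye, MitoTracker Red and Annexin V Alexa Fluor 680. CellPathfinder machine-learning gating assigned cells to Hoechst high-intensity objects or normal cells, normal cells to healthy, pyknosed or fragmented nuclei, and pyknosed cells to mitotic or apoptotic. Tubulin, mitochondrial-mass and membrane-permeability phenotypes are per cents of healthy-nucleus cells.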
# [1] = 12 h, 1 µM, compound concentration 1 uM, replicate 1
# [2] = 12 h, 1 µM, compound concentration 1 uM, replicate 2
# [3] = 12 h, 10 µM, compound concentration 10 uM, replicate 1
# [4] = 12 h, 10 µM, compound concentration 10 uM, replicate 2
# [5] = 24 h, 1 µM, compound concentration 1 uM, replicate 1
# [6] = 24 h, 1 µM, compound concentration 1 uM, replicate 2
# [7] = 24 h, 10 µM, compound concentration 10 uM, replicate 1
# [8] = 24 h, 10 µM, compound concentration 10 uM, replicate 2
# [9] = 48 h, 1 µM, compound concentration 1 uM, replicate 1
# [10] = 48 h, 1 µM, compound concentration 1 uM, replicate 2
# [11] = 48 h, 10 µM, compound concentration 10 uM, replicate 1
# [12] = 48 h, 10 µM, compound concentration 10 uM, replicate 2
compound,measurement,setting,value
Cc1ccc(/C(=C\CN2CCCC2)c2ccccn2)cc1 [TRIPROLIDINE],Population Apoptotic (%),[1],52%
same,Population Fragmented Nuclei (%),[1],17%
same,Population Healthy Nuclei (%),[1],64%
same,Population Hoechst High Intensity Objects (%),[1],3%
same,Population Membrane Permeable-Phenotype (%),[1],0%
same,Population Mitochondria Different-Phenotype (%),[1],9%
same,Population Mitotic Cells (%),[1],47%
same,Population Normal (%),[1],96%
same,Population Pyknosed Nuclei (%),[1],18%
same,Population Tubulin-Different-Phenotype (%),[1],29%
same,Total Cell Count,[1],119
same,Population Apoptotic (%),[2],41%
same,Population Fragmented Nuclei (%),[2],28%
same,Population Healthy Nuclei (%),[2],45%
same,Population Hoechst High Intensity Objects (%),[2],4%
same,Population Membrane Permeable-Phenotype (%),[2],1%
same,Population Mitotic Cells (%),[2],58%
same,Population Normal (%),[2],95%
same,Population Pyknosed Nuclei (%),[2],25%
same,Population Tubulin-Different-Phenotype (%),[2],60%
same,Total Cell Count,[2],127
same,Population Apoptotic (%),[3],57%
same,Population Fragmented Nuclei (%),[3],14%
same,Population Healthy Nuclei (%),[3],64%
same,Population Hoechst High Intensity Objects (%),[3],2%
same,Population Membrane Permeable-Phenotype (%),[3],0%
same,Population Mitochondria Different-Phenotype (%),[3],5%
same,Population Mitotic Cells (%),[3],42%
same,Population Normal (%),[3],97%
same,Population Pyknosed Nuclei (%),[3],20%
same,Population Tubulin-Different-Phenotype (%),[3],44%
same,Total Cell Count,[3],139
same,Population Apoptotic (%),[4],50%
same,Population Fragmented Nuclei (%),[4],26%
same,Population Healthy Nuclei (%),[4],52%
same,Population Membrane Permeable-Phenotype (%),[4],9%
same,Population Mitochondria Different-Phenotype (%),[4],9%
same,Population Mitotic Cells (%),[4],50%
same,Population Pyknosed Nuclei (%),[4],21%
same,Population Tubulin-Different-Phenotype (%),[4],59%
same,Total Cell Count,[4],141
same,Population Apoptotic (%),[5],43%
same,Population Fragmented Nuclei (%),[5],17%
same,Population Healthy Nuclei (%),[5],69%
same,Population Hoechst High Intensity Objects (%),[5],4%
same,Population Membrane Permeable-Phenotype (%),[5],1%
same,Population Mitochondria Different-Phenotype (%),[5],3%
same,Population Mitotic Cells (%),[5],56%
same,Population Normal (%),[5],95%
same,Population Pyknosed Nuclei (%),[5],13%
same,Population Tubulin-Different-Phenotype (%),[5],23%
same,Total Cell Count,[5],128
same,Population Apoptotic (%),[6],46%
same,Population Fragmented Nuclei (%),[6],29%
same,Population Healthy Nuclei (%),[6],43%
same,Population Hoechst High Intensity Objects (%),[6],9%
same,Population Membrane Permeable-Phenotype (%),[6],6%
same,Population Mitochondria Different-Phenotype (%),[6],6%
same,Population Mitotic Cells (%),[6],53%
same,Population Normal (%),[6],90%
same,Population Pyknosed Nuclei (%),[6],27%
same,Population Tubulin-Different-Phenotype (%),[6],64%
same,Total Cell Count,[6],121
same,Population Apoptotic (%),[7],47%
same,Population Fragmented Nuclei (%),[7],15%
same,Population Healthy Nuclei (%),[7],68%
same,Population Hoechst High Intensity Objects (%),[7],4%
same,Population Membrane Permeable-Phenotype (%),[7],0%
same,Population Mitochondria Different-Phenotype (%),[7],3%
same,Population Mitotic Cells (%),[7],52%
same,Population Normal (%),[7],95%
same,Population Pyknosed Nuclei (%),[7],15%
same,Population Tubulin-Different-Phenotype (%),[7],41%
same,Total Cell Count,[7],142
same,Population Apoptotic (%),[8],58%
same,Population Fragmented Nuclei (%),[8],29%
same,Population Healthy Nuclei (%),[8],52%
same,Population Hoechst High Intensity Objects (%),[8],2%
same,Population Membrane Permeable-Phenotype (%),[8],6%
same,Population Mitochondria Different-Phenotype (%),[8],12%
same,Population Mitotic Cells (%),[8],41%
same,Population Normal (%),[8],97%
same,Population Pyknosed Nuclei (%),[8],17%
same,Population Tubulin-Different-Phenotype (%),[8],62%
same,Total Cell Count,[8],141
same,Population Apoptotic (%),[9],54%
same,Population Fragmented Nuclei (%),[9],26%
same,Population Healthy Nuclei (%),[9],65%
same,Population Hoechst High Intensity Objects (%),[9],3%
same,Population Membrane Permeable-Phenotype (%),[9],1%
same,Population Mitochondria Different-Phenotype (%),[9],2%
same,Population Mitotic Cells (%),[9],45%
same,Population Normal (%),[9],96%
same,Population Pyknosed Nuclei (%),[9],8%
same,Population Tubulin-Different-Phenotype (%),[9],31%
same,Total Cell Count,[9],135
same,Population Apoptotic (%),[10],52%
same,Population Fragmented Nuclei (%),[10],29%
same,Population Healthy Nuclei (%),[10],48%
same,Population Hoechst High Intensity Objects (%),[10],7%
same,Population Membrane Permeable-Phenotype (%),[10],7%
same,Population Mitochondria Different-Phenotype (%),[10],10%
same,Population Mitotic Cells (%),[10],48%
same,Population Normal (%),[10],92%
same,Population Pyknosed Nuclei (%),[10],21%
same,Population Tubulin-Different-Phenotype (%),[10],57%
same,Total Cell Count,[10],124
same,Population Apoptotic (%),[11],38%
same,Population Fragmented Nuclei (%),[11],20%
same,Population Healthy Nuclei (%),[11],69%
same,Population Hoechst High Intensity Objects (%),[11],7%
same,Population Membrane Permeable-Phenotype (%),[11],1%
same,Population Mitochondria Different-Phenotype (%),[11],6%
same,Population Mitotic Cells (%),[11],61%
same,Population Normal (%),[11],92%
same,Population Pyknosed Nuclei (%),[11],9%
same,Population Tubulin-Different-Phenotype (%),[11],35%
same,Total Cell Count,[11],142
same,Population Apoptotic (%),[12],42%
same,Population Fragmented Nuclei (%),[12],32%
same,Population Healthy Nuclei (%),[12],56%
same,Population Hoechst High Intensity Objects (%),[12],5%
same,Population Membrane Permeable-Phenotype (%),[12],5%
same,Population Mitochondria Different-Phenotype (%),[12],9%
same,Population Mitotic Cells (%),[12],57%
same,Population Normal (%),[12],94%
same,Population Pyknosed Nuclei (%),[12],10%
same,Population Tubulin-Different-Phenotype (%),[12],54%
same,Total Cell Count,[12],140
